Test results taken from ChEMBL document CHEMBL6177922, “Antibacterial activity of the structurally novel C-2 amine-substituted analogues based on quinoxaline” (RSC Med Chem, 2025).
Values after ≈ are worked out from the molar mass of the structure shown. Active and inactive are the calls of the source. The rule behind the calls is not given here.

Assays:
Staphylococcus aureus [1] = assay: Antibacterial activity against methicillin-resistant Staphylococcus aureus infected in Kunming mouse corneal infection model assessed as reduction in viable bacterial count at 6 mg/ml, TOP administered 3 times daily for 1 week; assay type: functional, organism-based; settings: time 1.0 weeks
Outline: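 Corneal infection model: male and female Kunming mice (~20 g) immunosuppressed with daily i.p. cyclophosphamide for 3 days. Anesthetized with i.p. avertin (400 mg kg-1), corneas abraded and given 20 μL MRSA (6 × 10^7 CFU mL-1). From 24 h post-infection, treated by topical smear three times daily for one week. Controls: 5% glucose and 5% vancomycin. Six mice per group. Corneal viable counts measured.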

Staphylococcus aureus [2] = assay: Bactericidal activity against methicillin-resistant Staphylococcus aureus assessed as inhibition of bacterial growth at 2 times MIC incubated for 24 hrs by time kill assay; assay type: functional, organism-based
Outline: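 Time-kill: MRSA grown 24 h at 37 °C, adjusted to ~2 × 10^6 CFU mL-1, exposed at 2× or 3× MIC with shaking at 37 °C. Aliquots taken at 0.5–13 h, serially diluted 10-fold in PBS, plated on Mueller–Hinton agar, counted after 24 h at 37 °C. Duplicate.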

Klebsiella pneumoniae = assay: Antibacterial activity against drug-resistant Klebsiella pneumoniae assessed as reduction in bacterial growth by broth microdilution method; assay type: functional
Outline: (§1)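 Twofold serial dilution (microdilution) MIC in lysogeny broth (LB) medium against drug-resistant strains: MRSA USA300, vancomycin-resistant Enterococci, Klebsiella pneumoniae.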

[3] = Cytotoxicity against human HK-2 cells assessed as inhibition of cell growth incubated for 24 hrs by MTT assay; assay type: toxicity, cell-based
Outline: (§2)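 MTT assay with 24 h exposure of cells to the samples. IC50 is the concentration giving 50% growth inhibition, reported as mean ± S.D. of three independent experiments.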

Bacillus subtilis = assay: Antibacterial activity against drug sensitive Bacillus subtilis 168 assessed as reduction in bacterial growth by broth microdilution method; assay type: functional
Outline: (§3)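 MICs were determined by standard twofold serial broth microdilution in lysogeny broth (LB) medium.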

[4] = Cytotoxicity against human HEK293 cells assessed as inhibition of cell growth incubated for 24 hrs by MTT assay; assay type: toxicity, cell-based; outline: as §2
Enterococcus = assay: Antibacterial activity against vancomycin-resistant Enterococcus assessed as reduction in bacterial growth by broth microdilution method; assay type: functional; outline: as §1
Staphylococcus aureus [5] = assay: Antibacterial activity against methicillin-resistant Staphylococcus aureus USA300 assessed as reduction in bacterial growth by broth microdilution method; assay type: functional; outline: as §1
Pseudomonas aeruginosa = assay: Antibacterial activity against drug sensitive Pseudomonas aeruginosa PAO1 assessed as reduction in bacterial growth by broth microdilution method; assay type: functional; outline: as §3
Escherichia coli = assay: Antibacterial activity against drug sensitive Escherichia coli DH5alpha assessed as reduction in bacterial growth by broth microdilution method; assay type: functional; outline: as §3
Staphylococcus aureus [6] = assay: Antibacterial activity against drug sensitive Staphylococcus aureus RN4220 assessed as reduction in bacterial growth by broth microdilution method; assay type: functional; outline: as §3
MCF7 = assay: Cytotoxicity against human MCF7 cells assessed as inhibition of cell growth incubated for 24 hrs by MTT assay; assay type: functional, cell-based; settings: MCF7, 24 h; outline: as §2

| Compound | Activity (Staphylococcus aureus [1]) | Activity (Staphylococcus aureus [2]) | MIC (Klebsiella pneumoniae) [µg/mL] | IC50 at 24 h [3] [µg/mL] | MIC (Bacillus subtilis) [µg/mL] | IC50 at 24 h [4] [µg/mL] | MIC (Enterococcus) [µg/mL] | MIC (Staphylococcus aureus [5]) [µg/mL] | MIC (Pseudomonas aeruginosa) [µg/mL] | MIC (Escherichia coli) [µg/mL] | MIC (Staphylococcus aureus [6]) [µg/mL] | IC50 (MCF7) [µg/mL] |
| --- | --- | --- | --- | --- | --- | --- | --- | --- | --- | --- | --- | --- |
| CN[C@H](CC(C)C)C(=O)N[C@H]1C(=O)N[C@@H](CC(N)=O)C(=O)N[C@H]2C(=O)N[C@H]3C(=O)N[C@H](C(=O)N[C@H](C(=O)O)c4cc(O)cc(O)c4-c4cc3ccc4O)[C@H](O)c3ccc(c(Cl)c3)Oc3cc2cc(c3O[C@@H]2O[C@H](CO)[C@@H](O)[C@H](O)[C@H]2O[C@H]2C[C@](C)(N)[C@H](O)[C@H](C)O2)Oc2ccc(cc2Cl)[C@H]1O | Active |  |  |  |  |  |  |  |  |  |  |  |
| CCn1cc(C(=O)O)c(=O)c2cc(F)c(N3CCNCC3)cc21 |  | Active |  |  |  |  |  |  |  |  |  |  |
| Cc1ccc(CCNc2nc3ccccc3nc2N)cc1 |  |  | 64 (≈ 230 µM) | 150 (≈ 538 µM) | 32 (≈ 115 µM) | 136 (≈ 487 µM) | > 128 | 32 (≈ 115 µM) | 64 (≈ 230 µM) | 32 (≈ 115 µM) | 16 (≈ 57.5 µM) | 70.9 (≈ 255 µM) |
| Nc1nc2ccccc2nc1NCCc1ccccc1F |  |  | > 128 |  | 128 (≈ 453 µM) |  | 128 (≈ 453 µM) | 128 (≈ 453 µM) | 128 (≈ 453 µM) | 128 (≈ 453 µM) | 64 (≈ 227 µM) |  |
| CNc1nc2ccccc2nc1N |  |  | > 128 |  | 64 (≈ 367 µM) |  | > 128 | > 128 | 128 (≈ 735 µM) | 128 (≈ 735 µM) | 128 (≈ 735 µM) |  |
| Nc1nc2ccccc2nc1NCCC1CCCCC1 |  |  | > 128 |  | > 128 |  | > 128 | 128 (≈ 473 µM) | 128 (≈ 473 µM) | > 128 | 128 (≈ 473 µM) |  |
| Nc1nc2ccccc2nc1NCCc1ccccc1Br |  |  | 64 (≈ 186 µM) |  | 64 (≈ 186 µM) |  | 128 (≈ 373 µM) | 128 (≈ 373 µM) | 128 (≈ 373 µM) | > 128 | 128 (≈ 373 µM) |  |
| Nc1nc2ccccc2nc1NCc1ccc2ccccc2c1 |  |  | > 128 | 147 (≈ 488 µM) | 32 (≈ 107 µM) | 131 (≈ 435 µM) | > 128 | 64 (≈ 213 µM) | > 128 | 64 (≈ 213 µM) | 32 (≈ 107 µM) | 69.7 (≈ 232 µM) |
| Nc1nc2ccccc2nc1NCCc1ccc(Cl)c(Cl)c1 |  |  | > 128 |  | > 128 |  | > 128 | > 128 | > 128 | > 128 | > 128 |  |
| Nc1nc2ccccc2nc1NCCc1ccc(Br)cc1 |  |  | > 128 |  | 64 (≈ 186 µM) |  | > 128 | > 128 | 128 (≈ 373 µM) | 128 (≈ 373 µM) | 64 (≈ 186 µM) |  |
| Nc1nc2ccccc2nc1NCCCc1ccccc1 |  |  | 128 (≈ 460 µM) | 141 (≈ 506 µM) | 64 (≈ 230 µM) | 126 (≈ 451 µM) | 128 (≈ 460 µM) | 128 (≈ 460 µM) | > 128 | 128 (≈ 460 µM) | 32 (≈ 115 µM) | 68.7 (≈ 247 µM) |
| COc1ccc(CCNc2nc3ccccc3nc2N)cc1 |  |  | 64 (≈ 217 µM) | 139 (≈ 471 µM) | 16 (≈ 54.4 µM) | 129 (≈ 437 µM) | > 128 | 16 (≈ 54.4 µM) | 128 (≈ 435 µM) | 32 (≈ 109 µM) | 16 (≈ 54.4 µM) | 71.5 (≈ 243 µM) |
| O=c1[nH]cc(F)c(=O)[nH]1 [FLUOROURACIL] |  |  |  |  |  |  |  |  |  |  |  | 0.85 (≈ 6.53 µM) |
| Nc1nc2ccccc2nc1NCCc1ccc(F)cc1 |  |  | 128 (≈ 453 µM) |  | 64 (≈ 227 µM) |  | 128 (≈ 453 µM) | > 128 | > 128 | 128 (≈ 453 µM) | 64 (≈ 227 µM) |  |
| Nc1nc2ccccc2nc1NCCc1ccccc1 |  |  | > 128 | 130 (≈ 493 µM) | 64 (≈ 242 µM) | 123 (≈ 467 µM) | > 128 | > 128 | 128 (≈ 484 µM) | 128 (≈ 484 µM) | 32 (≈ 121 µM) | 72.3 (≈ 274 µM) |
| NC[C@H]1O[C@H](O[C@H]2[C@H](O)[C@@H](O[C@H]3O[C@H](CO)[C@@H](O)[C@H](N)[C@H]3O)[C@H](N)C[C@@H]2N)[C@H](O)[C@@H](O)[C@@H]1O [KANAMYCIN] |  |  | 4 (≈ 8.26 µM) |  | 0.5 (≈ 1.03 µM) |  | 8 (≈ 16.5 µM) | 1 (≈ 2.06 µM) | 4 (≈ 8.26 µM) | 1 (≈ 2.06 µM) | 1 (≈ 2.06 µM) |  |
| COc1cccc(CCNc2nc3ccccc3nc2N)c1 |  |  | 64 (≈ 217 µM) | 142 (≈ 483 µM) | 32 (≈ 109 µM) | 130 (≈ 443 µM) | 128 (≈ 435 µM) | 16 (≈ 54.4 µM) | 64 (≈ 217 µM) | 16 (≈ 54.4 µM) | 8 (≈ 27.2 µM) | 74.7 (≈ 254 µM) |
| CCNc1nc2ccccc2nc1N |  |  | > 128 |  | 128 (≈ 680 µM) |  | 128 (≈ 680 µM) | > 128 | 128 (≈ 680 µM) | > 128 | 128 (≈ 680 µM) |  |
| Nc1nc2ccccc2nc1NCCC1=CCCCC1 |  |  | > 128 |  | 128 (≈ 477 µM) |  | > 128 | > 128 | > 128 | > 128 | 64 (≈ 238 µM) |  |
